High-throughput results: PubChem BioAssay, Broad Institute
PGC1a acetyl up – raises PGC1a acetylation signal in U2OS cells; U2OS PGC1a acetylation AlphaScreen, overnight; activation, % at 15.6 µM; 350,000 compounds, 0.21% hits;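 active = every replicate reaching activation of at least 50%, whatever the mean replicate activation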;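 note: hits raise the AlphaScreen acetylation signal above neutral controls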
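detection = AlphaScreen lysate read | assay system = U2OS cells expressing flag-PGC1a plus GCN5 | input = 7000 cells/well | dosing = one concentration | times = compound overnight at 37 °C, each detection step 1 h RT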
Active calls of the source: *. Not all results are given here.

SMILES	PGC1a acetyl up
Cc1c(Cl)cccc1N=Cc1ccc([N+](=O)[O-])s1	102.1*
Cc1ccc(NC(=S)c2ccncc2)c(C)c1	164.2*
COc1ccc2c(c1)CCc1c(C(=O)NCCCn3ccnc3)noc1-2	-40.5
O=C(Cc1cccnc1)N1CC(=O)N2[C@H](CO)[C@@H](c3ccc(C#CC4CCCCC4)cc3)[C@H]2C1	-50.5
C/C(=N/NC(=O)CNC(=O)c1cccnc1)c1ccc([N+](=O)[O-])cc1	-42.7
O=C(Nc1ccc(C(F)(F)F)cc1)N1C[C@@H]2N[C@H](C1)C2c1ccc(-c2cccc(F)c2)cc1 (stereo partly drawn)	-62.5
C[C@@H]1CN([C@@H](C)CO)C(=O)c2cc(C#CCN(C)C)cnc2O[C@@H]1CN(C)S(=O)(=O)c1cn(C)cn1	-67.7
CC(=O)N1CCN(C(C)=O)C1c1ccccc1	-46.7
CN1CCN(C2=C(Cl)C(=O)N(CCc3ccccc3)C2=O)CC1	-47.2
Cc1cccc(C)c1OC1(c2ccccc2)OC(=O)c2ccccc21 (stereo not drawn)	72.1*
O=C1C=CC(=O)c2c(O)c(N3CCN(CCO)CC3)c(Cl)c(O)c21	-50.5
Nc1c(C(=O)c2ccccc2)sc2nsc(SCCN3CCCC3)c12	126.2*
COc1cccc(NC(=O)N2CCN(c3cccc(C)c3)C(C)C2)c1 (stereo not drawn)	-45.4
C[C@@H]1CN([C@H](C)CO)C(=O)CCCn2nncc2CO[C@H]1CN(C)C(=O)Nc1cccc(F)c1	-56.8
Cc1ccc(S(=O)(=O)OCCC2=CC(=O)CCN2Cc2ccccc2)cc1	-63.2
COc1ccc(-n2c(SCC#N)nnc2-c2cccnc2)cc1	-43.0
CN(C)CC(C(=O)c1ccccc1)c1ccccc1 (stereo not drawn)	-138.8
Cc1cc(C(F)(F)F)n(-c2nc(C(=O)NNS(=O)(=O)c3ccccc3[N+](=O)[O-])cs2)n1	-110.1
O=c1[nH]c2nc(Cl)nc(Cl)c2[nH]1	-73.8
N#Cc1ccc(Oc2cccnc2)cc1C#N	52.7*
COC(=O)c1ccc(OC)c(OC2CCCC2)c1	-89.1
O=C(N/N=C/C(Br)=C/c1ccccc1)c1cc(-c2ccco2)[nH]n1	142.7*
Cc1ccc(C(=O)Cn2c(C(=O)OCCO)cc3ccccc32)cc1	65.3*
CCS(=O)(=O)c1ccc(O)c(NC(=O)COc2ccc(Br)cc2)c1	-96.8
CCN1CCN(Cc2ccc(NC(=O)c3cc(NC(=O)c4cncc(-c5ccc(C#N)cc5)c4)cc(OC)c3)cc2C(F)(F)F)CC1	-85.9
SMILES	PGC1a acetyl up
O=C(Nc1ccc2c(c1)C(=O)N(c1ccccc1)C2=O)c1cccs1	-52.7
C[C@@H]1CN([C@@H](C)CO)C(=O)CCCn2cc(nn2)CO[C@H]1CN(C)Cc1ccc2c(c1)OCO2	-59.5
C=CC(=O)N1C/C(=C/c2ccccc2)C(=O)/C(=C\c2ccccc2)C1	-72.8
Cn1cnnc1Sc1ccc(/C=C/C(=O)c2ccc(O)cc2)cc1[N+](=O)[O-]	58.0*
CSc1nc(SC)c2c3c(oc2n1)COC(C)(C)C3	57.9*
C[C@@H]1CN([C@@H](C)CO)C(=O)c2cccc(NC(=O)c3ccc(-c4nccs4)cc3)c2O[C@@H]1CN(C)C(=O)Nc1ccc(C(F)(F)F)cc1	-54.6
Cc1ccc(S(=O)(=O)N2CCN(C(=O)N3CCOCC3)CC2)cc1C	-42.0
COc1ccccc1C(NC(C)=O)c1cc(Cl)c2cccnc2c1O (stereo not drawn)	-46.0
OC[C@H]1[C@H](c2ccc(C#CC3CCCC3)cc2)[C@@H]2CN(CCC(F)(F)F)CCCCN12	64.8*
CC1CC1C(=O)OCC(=O)NCc1ccc(Cl)cc1 (stereo not drawn)	55.5*
CN(C)CCOc1ccc(/C(=C(/CCCl)c2ccccc2)c2ccccc2)cc1	108.8*
O=C(c1cc(Cl)ccc1Cl)N1CCc2ccccc21	-42.7
COc1cccc(C(=O)Nn2cnnc2)c1OC	-74.9
CCN(C[C@@H]1N[C@@H](CO)[C@H]1c1ccc(-c2ccc(F)cc2)cc1)C(=O)CN(C)C	59.4*
CCOC(=O)NC(=O)CSc1nnnn1-c1ccc(C)cc1	-93.5
O=C(OCc1ccccc1)N1CCC2CC1c1cc(-c3ccc(F)cc3)ccc12 (stereo not drawn)	-62.8
C[C@@H]1CN([C@H](C)CO)C(=O)CCCn2cc(nn2)CO[C@@H]1CN(C)C(=O)OCc1ccccc1	-45.8
C=C1C(=O)[C@]23C[C@H]1CC[C@H]2[C@]1(C)[C@@H](OC(C)=O)CC[C@@](C)(C(=O)OC)[C@H]1C[C@@H]3OC(C)=O	-94.0
CC1(C)CCC[C@]2(C)[C@H]3Cc4cc(O)ccc4O[C@]3(C)CC[C@@H]12	66.6*
CC(=O)C1=C(O)C(=O)N(Cc2ccco2)C1c1cccc(F)c1 (stereo not drawn)	-51.3
Cc1cccc(-c2ccc(C3[C@@H]4CN(C(=O)C5CCCCC5)C[C@H]3N4)cc2)c1 (stereo partly drawn)	74.0*
Cc1cc(S(=O)(=O)c2ccc([N+](=O)[O-])cn2)ccc1Br	135.3*
COC(=O)c1ccc2c(c1)C(C)(C)C(/C=C/c1ccccc1O)=[N+]2C	51.8*
COc1ccc(-c2onc(C)c2-c2ccc(C(=O)OC(C)C)o2)c(O)c1	-74.1
Cc1sc2ncnc(N3CCC(C(=O)NNC(=O)COc4ccc(Cl)cc4)CC3)c2c1C	-45.9
SMILES	PGC1a acetyl up
O=C(CCl)N=c1sccn1Cc1ccc(Cl)cc1Cl	-65.8
OC[C@@H]1[C@H](c2ccc(/C=C/c3ccccc3)cc2)[C@H]2CN(CCC(F)(F)F)CCCCN12	66.8*
O=C(CN1CCC(N2CCCCC2)CC1)N1CCCc2ccccc21	81.5*
Cc1cc(C)nc(NC(=O)c2c(-c3ccccc3Cl)noc2C)n1	77.5*
CCn1c2ccccc2c2cc(/C=N/n3c(-c4cc(C)[nH]n4)n[nH]c3=S)ccc21	-40.2
CN(C)Cc1csc(NC(=O)Nc2ccccc2-c2ccccc2)n1	51.7*
COc1ccccc1CN1CCCC(C(=O)N(C)Cc2ccccc2)C1 (stereo not drawn)	-45.0
CCCS(=O)(=O)N1CCCC(C(=O)NCCCOC(C)C)C1 (stereo not drawn)	-63.9
Cc1cccn2c(=O)c3cc(C(=O)NCc4ccco4)c(=N)n(CCc4ccccc4)c3nc12	-55.2
CN(C)c1ccc(/C=N/N=C2/NC(=O)/C(=C/c3ccc([N+](=O)[O-])cc3)S2)cc1	80.6*
CCn1c(C(=O)NC2CCC(C)CC2)cc2sccc21 (stereo not drawn)	-44.0
COc1ccccc1/C=C/c1nc2ccc(OC(C)=O)cc2c(=O)o1	-40.0
Nc1nn(-c2ccccc2)nc1C(=O)OCc1ccccc1	-72.5
O=C(NN=C1c2ccccc2-c2ccccc21)c1ccccc1Br	-66.1
O=[N+]([O-])c1c(NCCCO)cc(Sc2nc3ccccc3s2)c2nonc12	-58.2
N#Cc1cc(Oc2cccc3cccnc23)c(-n2nnc3ccccc32)cc1C#N	138.7*
CCOC(=O)C1(CC2CCCCO2)CCN(C(=O)Nc2ccc(SC)cc2)CC1 (stereo not drawn)	-55.7
